hERG rescue: compounds protecting human hERG from proarrhythmic drug block. activation (rescue from dofetilide block), less the hit threshold, % at 10 µM. hit rate 0.51% among 310,000. CHO-hERG, FluxOR thallium flux, dofetilide IC70 present. AID 1511;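 active = activation above the mean of controls blocked by dofetilide plus 5 SD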;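 also: thallium influx through hERG after potassium depolarization seen as dye fluorescence rise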
KCNK3 block: human KCNK3 channel inhibition, primary screen; O14649; CHO-KCNK3 thallium flux, FluxOR fluorescence; active compounds read low; B-score at 10 µM; hit rate 0.84% among 340,000; AID 602410;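 active = B-score under library mean minus 4 SD, starting fluorescence ratio at most library mean plus 5 SD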;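 also: more negative B-score means stronger inhibition of thallium flux through KCNK3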
PHOSPHO1 inh: blocks human PHOSPHO1 phosphatase activity; recombinant PHOSPHO1, absorbance phosphatase assay; inhibition, % at 13.3 µM; hit rate 1.1% among 290,000; Q8TCT1; AID 1565; in the data active = inhibition above about 60%
KCNQ1 block: human KCNQ1 channel inhibition | P51787 | CHO-K1 KCNQ1, FluxOR thallium flux fluorescence; active compounds read high | B-score at 10 µM | hit rate 1.3% among 310,000;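 active = compounds whose thallium flux B-score, printed positive for inhibition, exceeds three library SD while starting fluorescence stays within three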;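 also: channel opened by potassium depolarization with thallium stimulus after 20 min compound exposure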
Target sequence (P51787 whole entry, looked up): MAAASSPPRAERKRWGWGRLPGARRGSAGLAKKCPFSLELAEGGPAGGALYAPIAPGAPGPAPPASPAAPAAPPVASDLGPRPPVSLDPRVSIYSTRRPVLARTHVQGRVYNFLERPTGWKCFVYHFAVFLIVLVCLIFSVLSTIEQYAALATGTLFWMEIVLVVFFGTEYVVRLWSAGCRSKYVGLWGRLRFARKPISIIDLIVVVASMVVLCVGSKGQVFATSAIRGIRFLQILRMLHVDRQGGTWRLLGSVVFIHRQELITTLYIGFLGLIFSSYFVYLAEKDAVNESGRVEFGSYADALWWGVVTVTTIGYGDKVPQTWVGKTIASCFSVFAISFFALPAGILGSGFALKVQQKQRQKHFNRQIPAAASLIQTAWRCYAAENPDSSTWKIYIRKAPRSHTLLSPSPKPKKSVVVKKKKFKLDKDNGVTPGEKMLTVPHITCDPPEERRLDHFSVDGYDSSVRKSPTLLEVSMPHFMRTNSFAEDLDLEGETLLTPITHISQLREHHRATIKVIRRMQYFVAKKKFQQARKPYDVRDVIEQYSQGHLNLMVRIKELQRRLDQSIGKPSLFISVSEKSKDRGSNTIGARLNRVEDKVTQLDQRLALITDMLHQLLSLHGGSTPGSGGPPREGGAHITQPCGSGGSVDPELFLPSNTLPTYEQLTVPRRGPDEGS
KCNQ1 pot: human KCNQ1 channel potentiation or activation | hit rate 0.35% among 310,000 | P51787 | B-score at 10 µM | CHO-K1 KCNQ1, thallium flux FluxOR fluorescence; active compounds read high;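 active = fluorescence ratio B-score, a plate-corrected score, at least three library SD, with initial intensity B-score within 5 SD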
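System: Stable KCNQ1 CHO-K1 line | Incubation: 90 min dye loading and 20 min compound exposure, both at room temperature | Measure: Ratio B score | Medium: Assay buffer for compound exposure, DMSO matched across wells | Compound dosing: Single-concentration screen | Probe or stimulus: K+/Tl+ depolarizing stimulus | Measured by: Kinetic FluxOR fluorescence, 10 s baseline plus 110 s post-stimulus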
KCNK9 block: inhibitors of human KCNK9 two-pore domain potassium channel; Q9NPC2; HEK293 KCNK9, FluxOR thallium flux fluorescence; active compounds read low; B-score at 10 µM; hit rate 1.2% among 310,000;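 active = ratio B-score over 3 SD below the library mean, with starting fluorescence within 5 SD of its mean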;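 also: negative B-score means less thallium flux so channel inhibition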
KCNQ1 block val: confirmation of human KCNQ1 potassium channel inhibitors; shares compounds with KCNQ1 block; KCNQ1 cell line, FluxOR thallium flux fluorescence; inhibition, % at 10 µM; hit rate 93% among 1,600;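 active = primary screen active, with duplicate mean exceeding buffer control mean plus 3 SD of buffer wells, cut at about 28% in these data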;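 also: 0% = buffer control ratio and 100% = XE991 inhibitor control ratio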
CHO KCNQ1 ctr: activity in parental CHO cells lacking KCNQ1; AID 588366; shares compounds with KCNQ1 block; parental CHO-K1, FluxOR thallium flux fluorescence ratio; active compounds read low; zero means no signal rise above baseline; fluorescence ratio (Tl flux) at 10 µM; hit rate 21% among 1,600;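 active = mean of duplicate thallium-flux fluorescence ratios in parental host cells more than 5 SD below the buffer control mean, cut at about 0.38 in these data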;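 also: ratio is peak minus minimum fluorescence divided by baseline fluorescence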
KCNQ1 ephys val: human KCNQ1 inhibition validated by electrophysiology | shares compounds with KCNQ1 block | calls only at 10 µM | hit rate 20% among 490 | AID 624120 | KCNQ1-CHO cells, automated patch clamp current;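 active = KCNQ1 current drop exceeding 3 SD of negative control wells, seen in both duplicate runs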;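 also: steady state current during a 2 s step from -80 to +40 mV; negative values mean current inhibition and positive values mean potentiation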
KCNQ2 inh: rat KCNQ2 inhibition in KCNQ1 inhibitor specificity screen; shares compounds with KCNQ1 block; KCNQ2 cells, FluxOR thallium flux fluorescence; inhibition, % at 10 µM; hit rate 71% among 1,600;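 active = mean percent inhibition of the KCNQ2 thallium signal more than 5 SD above the buffer-only control wells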;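 also: KCNQ2 expressed in CHO cells; 0% = buffer control wells and 100% = XE-991 inhibitor control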
KCNQ1 KCNE1 spec: human KCNQ1/KCNE1 inhibition in KCNQ1 specificity screen | inhibition, % at 10 µM | KCNQ1/KCNE1 cells, FluxOR thallium flux fluorescence | hit rate 77% among 1,600 | AID 652147 | shares compounds with KCNQ1 block;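 active = mean percent inhibition of duplicate wells above the buffer-only control mean plus 3 SD of those controls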;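 also: 0% = buffer only wells and 100% = XE-991 inhibitor control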
An asterisk follows results filed as active; i = inactive; . = no result given; + = active, no number. The list is not random: actives were taken first. Their share in the collection is about 4%.

SMILES	hERG rescue	KCNK3 block	PHOSPHO1 inh	KCNQ1 block	KCNQ1 pot	KCNK9 block	KCNQ1 block val	CHO KCNQ1 ctr	KCNQ2 inh	KCNQ1 KCNE1 spec	others
CCCCNc1ccc2c3c(cccc13)C(=O)N(CCCC)C2=O	-12.9	i	16.0	24*	i	i	+	0.0105*	i	i
COc1cccc(C(=O)Nc2ccccc2C(=O)NCC2CCCO2)c1 (stereo unspecified)	-12.1	i	.	i	i	i	.	.	.	.
COc1ccc(C(C)(C)C)cc1NC(=O)COC(=O)CN1C(=O)NC2(CCCCC2C)C1=O (stereo unspecified)	.	i	.	.	.	.	.	.	.	.
Cc1ccc(N2C(=O)c3ccccc3C2C(=O)c2ccc(C)c(C)c2O)cc1 (stereo unspecified)	-6.0	i	43.0	7*	i	i	90.5*	0.365*	103.3%*	74.0%*
COc1cccc(OC)c1Oc1ccc(C(F)(F)F)cn1	3.5	i	28.7	7*	i	i	85.0*	0.437	i	82.5%*
COc1ccc(CN(CC(=O)NCc2ccc(F)cc2)C(=O)c2ccco2)cc1	-2.4	i	27.9	i	i	i	.	.	.	.
COc1ccc(OC)c2c1CCC2=O	-6.8	i	3.9	i	i	i	.	.	.	.
S=C(NCCSCc1ccccc1Cl)Nc1ccccc1	-9.8	i	-9.3	10*	i	i	106.5*	0.433	87.3%*	58.0%*	KCNQ1 ephys val=i
O=C(NCC1(c2ccccc2)CCCC1)c1cccc(Br)c1	-12.5	i	-12.4	6*	i	i	106.5*	0.408	112.0%*	147.0%*	KCNQ1 ephys val=+
COc1ccc(C(=O)NCCCN2CCOCC2)cc1S(=O)(=O)N1CCCc2ccccc21	-12.3	i	-12.6	i	i	i	.	.	.	.
N#CC1=C2N=C(N)c3ccccc3N2C2=C(C(=O)CCC2)C1c1ccccc1F (stereo unspecified)	-10.1	i	27.4	i	i	i	.	.	.	.
O=C(c1ccccc1)c1sc(N2CCCCCC2)nc1-c1ccccc1	-1.6	i	23.4	7*	i	i	124.0*	0.433	122.7%*	+	KCNQ1 ephys val=i
CCNc1ccc(S(=O)(=O)N(C)C)cc1NCC(=O)Nc1ccccc1Br	-3.2	i	23.3	i	i	i	.	.	.	.
C(=C\c1ccccc1)/CN1CCN(c2ncnc3c2oc2ccccc23)CC1	-21.6	-12.8*	-7.5	7*	i	i	149.5*	0.312*	135.0%*	178.5%*
O=C(c1cccn2c(=O)c3ccccc3nc12)N1CCN(c2ccccn2)CC1	-2.5	i	10.6	i	i	i	.	.	.	.
COC(=O)Cc1csc(Nc2ccccc2)n1	-2.8	i	4.9	i	i	i	.	.	.	.
COC(=O)Cc1nc(Nc2ccccc2)sc1C	-12.3	i	31.5	7*	i	i	47.0*	0.448	i	46.5%*
O=C(Nc1nc(-c2ccccc2)c(C(=O)c2ccccc2)s1)c1ccc(S(=O)(=O)N2CCCC2)cc1	-9.3	i	7.7	8*	i	i	78.0*	0.492	62.7%*	96.0%*
CC1C2(C)OCC(C#N)(C(=N)O2)C1(C#N)C#N (stereo unspecified)	-4.2	.	14.7	i	i	i	.	.	.	.
COc1ccc(N/C(N)=N/c2nc(CSc3ccc(Cl)cc3)cc(=O)[nH]2)cc1	-6.4	i	21.4	i	i	i	.	.	.	.
CN(CC(=O)Nc1ccc(F)cc1)C(=O)COC(=O)C1CCN(c2ccc(C(F)(F)F)cn2)CC1	-14.7	i	.	i	i	i	.	.	.	.

Source: PubChem (several laboratories)
